pIC50: −log10 of the molar value.
Legend:
[1] = test system: LS1034 colorectal cancer cells; assay: Cellular viability assay; assay type: cell-based; details: Homo sapiens, LS-1034
In short: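 LS1034 cells were grown in RPMI with 10% heat-inactivated FBS and 1% penicillin-streptomycin, and tested mycoplasma-negative. They were seeded at 2000 cells/well and digitally dispensed with compound the next day. Exposure was 5 days. CellTiter-Glo luminescence was read, replicate wells were averaged and normalized to vehicle, and dose curves were fitted.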

ABCB1 = ABCB1 (Homo sapiens, UniProt P08183); assay: ABCB1 activity assays; assay type: cell-based; details: MDR1-MDCK cells; calcein AM and loperamide transport assays
ABCB1, sequence (P08183 whole entry): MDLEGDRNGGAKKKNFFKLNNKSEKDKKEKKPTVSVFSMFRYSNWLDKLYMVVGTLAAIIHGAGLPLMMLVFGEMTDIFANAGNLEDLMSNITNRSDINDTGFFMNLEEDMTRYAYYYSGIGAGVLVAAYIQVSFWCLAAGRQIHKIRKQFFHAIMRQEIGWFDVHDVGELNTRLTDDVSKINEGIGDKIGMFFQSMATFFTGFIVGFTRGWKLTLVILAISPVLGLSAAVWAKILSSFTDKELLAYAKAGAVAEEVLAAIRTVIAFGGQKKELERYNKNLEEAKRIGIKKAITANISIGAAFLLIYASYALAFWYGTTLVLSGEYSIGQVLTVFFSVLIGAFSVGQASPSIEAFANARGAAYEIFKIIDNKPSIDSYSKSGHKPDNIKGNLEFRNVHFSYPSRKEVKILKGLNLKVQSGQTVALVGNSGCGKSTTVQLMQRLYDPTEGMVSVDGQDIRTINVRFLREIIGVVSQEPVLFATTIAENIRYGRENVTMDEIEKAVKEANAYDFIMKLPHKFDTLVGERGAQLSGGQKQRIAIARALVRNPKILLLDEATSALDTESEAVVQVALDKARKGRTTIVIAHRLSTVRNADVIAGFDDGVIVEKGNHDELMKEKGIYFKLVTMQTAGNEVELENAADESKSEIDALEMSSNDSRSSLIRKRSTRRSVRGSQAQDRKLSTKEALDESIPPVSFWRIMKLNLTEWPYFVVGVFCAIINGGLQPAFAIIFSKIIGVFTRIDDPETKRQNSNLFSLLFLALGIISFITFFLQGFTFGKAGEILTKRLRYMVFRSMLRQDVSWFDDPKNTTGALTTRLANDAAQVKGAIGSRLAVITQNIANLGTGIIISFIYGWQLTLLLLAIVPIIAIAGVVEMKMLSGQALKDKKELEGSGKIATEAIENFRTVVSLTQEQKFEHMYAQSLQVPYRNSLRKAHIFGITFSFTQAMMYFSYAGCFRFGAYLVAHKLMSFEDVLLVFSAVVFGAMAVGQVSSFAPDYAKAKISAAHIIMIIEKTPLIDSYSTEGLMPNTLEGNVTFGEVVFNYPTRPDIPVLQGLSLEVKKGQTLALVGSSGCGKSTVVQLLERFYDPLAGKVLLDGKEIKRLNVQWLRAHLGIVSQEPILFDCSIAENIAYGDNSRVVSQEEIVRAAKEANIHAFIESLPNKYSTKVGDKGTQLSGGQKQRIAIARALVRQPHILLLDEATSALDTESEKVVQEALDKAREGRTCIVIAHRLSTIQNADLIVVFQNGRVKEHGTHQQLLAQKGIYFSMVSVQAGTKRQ
In short: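 Calcein AM efflux assay: MDR1-MDCK (MDCKII) cells incubated with test compound and calcein AM; fluorescence read-out expressed as percent ABCB1 inhibition, mean of 3 replicates. Transport assay: loperamide added to the apical side of an MDR1-MDCK monolayer and basolateral transport quantified over 60 minutes, with test compound or verapamil positive control.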

[2] = test system: Kuramochi ovarian cancer cell line; assay: Viability of Kuramochi wild type and ABCB1-overexpressing cells; assay type: cell-based, human; details: low-expressing, tepoxalin-insensitive cell line (Kuramochi), 8 days
In short: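 Kuramochi ovarian cancer cells, wild-type or ABCB1-overexpressing, were grown in RPMI with 10% FBS and seeded at 2000 cells/well. Compound was added the next day and cells were treated for 8 days. Viability was read by CellTiter-Glo luminescence, normalized to vehicle, and reported as the mean of 3 independently treated wells with SD.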

[3] = test system: LS1034 colon cancer cell lines with and without ABCB1 knockout
[4] = test system: ABCB1-expressing cancer cells; assay: Viability of ABCB1-expressing cancer cells; assay type: cell-based, human; details: compared with tepoxalin
PDE3A-SLFN12 = details: cited from earlier work
SF295 glioma cell line = assay: Viability of SF295 cells with and without MTF1 knockout; assay type: cell-based, human; details: for change of drug sensitivity after MTF1 knockout: SF295 cells, CRISPR/Cas9 MTF1 knockout vs control
In short: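 SF295 glioma cells: wild-type, Cas9 with GFP sgRNA, or Cas9 with MTF1 sgRNAs. Knockout was confirmed by NGS indel assay and loss of MTF1 target gene expression by RNA-seq. Cells were seeded at 2000 cells/well and dosed the next day. CellTiter-Glo viability was normalized to vehicle and reported as the mean of 3 independently treated wells with SD.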

LS1034 cells = assay: Tepoxalin drug synergy/antagonism assay, LS1034; assay type: cell-based, human; details: LS1034, 5 days, tepoxalin doses above ~5 μM
[5] = test system: LS1034 and REC1 cell lines; assay: Drug synergy/antagonism assays, LS1034 and REC1; assay type: cell-based, human
In short: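 LS1034 or REC1 cells received a dose-response matrix of test compound with paclitaxel, and viability was read by CellTiter-Glo. Signals were normalized to the median of DMSO wells on each plate. Bliss synergy scores were estimated across all dose combinations with default baseline correction. The value is the score with highest magnitude across combinations (max synergy).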

OVISE cells = assay: Viability of OVISE cells with and without SLC26A2 knockout; assay type: cell-based, human; details: CRISPR/Cas9 SLC26A2 knockout
In short: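 OVISE cells were grown in RPMI with 10% FBS and used with or without CRISPR/Cas9 SLC26A2 knockout; GFP sgRNA served as the non-targeting control. Indel frequency at the cut sites was checked by NGS. Cells were seeded at 2000 cells/well and dosed the next day. CellTiter-Glo viability was normalized to vehicle and reported as the mean of three independently treated wells with SD.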

Compound: COc1ccc(-n2nc(CCC(=O)N(C)O)cc2-c2ccc(Cl)cc2)cc1 [tepoxalin]
- pIC50 [1]: 5.42
- ABCB1 inhibition (ABCB1): inhibit ABCB1 at high concentrations
- change of drug sensitivity after ABCB1 overexpression [2]: increased drug sensitivity

Compound: COc1ccc(-n2nc(CCC(=O)O)cc2-c2ccc(Cl)cc2)cc1 [RWJ20142, 3-(5-(4-chlorophenyl)-1-(4-methoxyphenyl)-1H-pyrazol-3-yl)propanoic acid]
- cell permeability [3]: not cell-permeable
- inhibition of ABCB1-expressing cancer cells [4]: no inhibition

Compound: COc1cc2c(cc1OC)-c1c/c(=N\c3c(C)cc(C)cc3C)n(C)c(=O)n1CC2 [trequinsin]
- induction of PDE3A-SLFN12 interaction (PDE3A-SLFN12): does not induce PDE3A-SLFN12 interaction

Compound: CCN(CC)C(=S)SSC(=S)N(CC)CC [disulfiram]
- effect of copper chelator tetrathiomolybdate (TTM) on the increased sensitivity (SF295 glioma cell line; SF295 MTF1 knockout cells, co-treatment with 1 μM TTM): completely reversed
- change of drug sensitivity after MTF1 knockout (SF295 glioma cell line): increased sensitivity

Compound: O[C@@H](COc1cccc2ncccc12)CN1CCN([C@@H]2c3ccccc3[C@@H]3[C@H](c4ccccc42)C3(F)F)CC1 [zosuquidar]
- Bliss synergy in combination with tepoxalin (LS1034 cells): strong antagonism

Compound: CC(C)C[C@H](NC(=O)[C@H](Cc1ccccc1)NC(=O)c1cnccn1)B(O)O [bortezomib]
- change of drug sensitivity after MTF1 knockout (SF295 glioma cell line): did not alter sensitivity

Compound: COc1cc2c(cc1OC)CN(CCc1ccc(NC(=O)c3cccc4c(=O)c5cccc(OC)c5[nH]c34)cc1)CC2 [elacridar]
- maximum synergy score in combination with paclitaxel [5]: strongly synergistic

Compound: Cc1occc(=O)c1[O-].Cc1occc(=O)c1[O-].[O]=[V+2] [BMOV, bis(maltolato)oxovanadium(IV)]
- sensitivity of cells after SLC26A2 knockout (OVISE cells): resistant

Compound: bis(ethylmaltolato)oxovanadium(IV) [BEOV]
- sensitivity of cells after SLC26A2 knockout (OVISE cells): resistant

Compound: COc1cc2c(cc1OC)CN(CCc1ccc(NC(=O)c3cc(OC)c(OC)cc3NC(=O)c3cnc4ccccc4c3)cc1)CC2 [tariquidar]
- maximum synergy score in combination with paclitaxel [5]: strongly synergistic

Reference: PMC7328899 (Nature cancer, 2020)
